Test results: ChEMBL document CHEMBL1671706 (Antimicrob Agents Chemother, 2010)
≈ marks a conversion by molar mass, not a printed value.

Columns and labels:
Bacillus anthracis [1] = assay: Antimicrobial activity against Bacillus anthracis by Etest; type: functional
Escherichia coli = assay: Antimicrobial activity against Escherichia coli MC1000 by macrodilution method; type: functional
Outline: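 Luria-Bertani medium, 30°C, shaking at 200 rpm, 14 h. Macrodilution per NCCLS aerobic criteria, with inoculum 5 × 10^5 cells/ml. DMSO-dissolved compounds were diluted 2-fold through the tubes, with a DMSO control. MIC is the lowest concentration preventing visible growth in triplicate, confirmed periodically by no absorbance at 600 nm.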

Pseudomonas aeruginosa = assay: Antimicrobial activity against Pseudomonas aeruginosa K by macrodilution method; type: functional
Outline: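 Grown in Luria-Bertani medium at 37°C, shaking at 200 rpm, 16 h. NCCLS macrodilution with 5 × 10^5 cells/ml inoculum. Compounds in DMSO formed a 2-fold tube dilution series, with a control at equal DMSO. MIC was read visually as the lowest growth-preventing concentration in triplicate, periodically confirmed by no detectable A600.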

Bacillus cereus [2] = assay: Antimicrobial activity against Bacillus cereus UW85 by macrodilution method; type: functional
Outline: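 Tube macrodilution per NCCLS. Strain grown in Luria-Bertani medium, 37°C, shaking at 200 rpm, 16 h. Inoculum 5 × 10^5 cells/ml. DMSO stocks diluted 2-fold through the tubes, with a DMSO-matched control. MIC is the lowest concentration without visible growth in triplicate, occasionally checked as no detectable absorbance at 600 nm.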

Caulobacter vibrioides = assay: Antimicrobial activity against Caulobacter crescentus CB15N by macrodilution method; type: functional
Outline: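 Peptone-yeast extract medium, 30°C, shaking at 200 rpm, 22 h. NCCLS macrodilution from 5 × 10^5 cells/ml. Compounds in DMSO given as a 2-fold tube series, with a control at the highest DMSO level. Endpoint is the lowest concentration preventing growth in triplicate by eye, periodically confirmed by absence of A600.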

Staphylococcus aureus [3] = assay: Antimicrobial activity against Staphylococcus aureus FRI 100 by macrodilution method; type: functional
Outline: (§1)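 Static culture in Luria-Bertani medium, 37°C, 14 h. NCCLS macrodilution, inoculum 5 × 10^5 cells/ml. Compounds in DMSO were 2-fold serially diluted through the inoculated tubes, with a DMSO-matched control. MIC is the lowest concentration preventing visible growth in triplicate, periodically confirmed by lack of absorbance at 600 nm.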

Staphylococcus aureus [4] = assay: Antimicrobial activity against Staphylococcus aureus FRI 361 by macrodilution method; type: functional; outline: as §1
Enterococcus faecalis = assay: Antimicrobial activity against Enterococcus faecalis 1131 by macrodilution method; type: functional
Outline: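 Brain heart infusion medium, static, 37°C, 14 h. NCCLS macrodilution, starting inoculum 5 × 10^5 cells/ml. Compounds in DMSO were 2-fold serially diluted across the inoculated tubes, with a matched DMSO control. MIC is the lowest concentration with no visible growth in triplicate, sometimes verified as no detectable A600.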

Bacillus anthracis [5] = assay: Antimicrobial activity against Bacillus anthracis Sterne 7702 by macrodilution method; type: functional
Bacillus cereus [6] = assay: Antimicrobial activity against Bacillus cereus; type: functional
[7] = Toxicity in po dosed female Sherman rat; type: organism-based; settings: in vivo
[8] = Toxicity in po dosed male Sherman rat; type: organism-based; settings: in vivo

SMILES	MIC (Bacillus anthracis [1]) [µM]	MIC (Escherichia coli) [µM]	MIC (Pseudomonas aeruginosa) [µM]	MIC (Bacillus cereus [2]) [µM]	MIC (Caulobacter vibrioides) [µM]	MIC (Staphylococcus aureus [3]) [µM]	MIC (Staphylococcus aureus [4]) [µM]	MIC (Enterococcus faecalis) [µM]	MIC (Bacillus anthracis [5]) [µM]	MIC (Bacillus cereus [6]) [µM]	LD50 [7] [mg/kg]	LD50 [8] [mg/kg]
CN(C)[C@@H]1C(O)=C(C(N)=O)C(=O)[C@@]2(O)C(O)=C3C(=O)c4c(O)cccc4[C@@](C)(O)[C@H]3C[C@@H]12 [TETRACYCLINE]	0.07 (≈ 0.0311 µg/mL)	–	–	–	–	–	–	–	–	–	–	–
Oc1ccc(Cl)cc1Cc1cc(Cl)cc(Cc2cc(Cl)cc(Cc3cc(Cl)ccc3O)c2O)c1O	–	> 80	> 80	0.08 (≈ 0.044 µg/mL)	0.3 (≈ 0.165 µg/mL)	0.16 (≈ 0.088 µg/mL)	0.3 (≈ 0.165 µg/mL)	0.3 (≈ 0.165 µg/mL)	0.16 (≈ 0.088 µg/mL)	–	–	–
CC1(C)S[C@@H]2[C@H](NC(=O)Cc3ccccc3)C(=O)N2[C@H]1C(=O)O [PENICILLIN G]	0.02 (≈ 0.00669 µg/mL)	–	–	–	–	–	–	–	–	–	–	–
Oc1ccc(Cl)cc1Cc1cc(Cl)cc(Cc2cc(Cl)ccc2O)c1O	–	5 (≈ 2.05 µg/mL)	40 (≈ 16.4 µg/mL)	0.3 (≈ 0.123 µg/mL)	2.5 (≈ 1.02 µg/mL)	0.08 (≈ 0.0328 µg/mL)	0.6 (≈ 0.246 µg/mL)	1.3 (≈ 0.533 µg/mL)	0.3 (≈ 0.123 µg/mL)	0.3 (≈ 0.123 µg/mL)	–	–
Oc1ccc(Cl)cc1Cc1cc(Cl)cc(Cc2cc(Cl)cc(Cc3cc(Cl)cc(Cc4cc(Cl)ccc4O)c3O)c2O)c1O	–	> 80	> 80	0.3 (≈ 0.207 µg/mL)	5 (≈ 3.45 µg/mL)	5 (≈ 3.45 µg/mL)	5 (≈ 3.45 µg/mL)	0.6 (≈ 0.415 µg/mL)	1.3 (≈ 0.898 µg/mL)	–	–	–
Oc1ccc(Cl)cc1Cc1cc(Cl)ccc1O [DICHLOROPHEN]	–	160 (≈ 43.1 µg/mL)	> 320	10 (≈ 2.69 µg/mL)	20 (≈ 5.38 µg/mL)	20 (≈ 5.38 µg/mL)	20 (≈ 5.38 µg/mL)	80 (≈ 21.5 µg/mL)	5 (≈ 1.35 µg/mL)	–	1680	1510
